Each block holds one compound with its values, some of them ahead of it.
Columns and labels:
[1] = target: T1, Metabotropic glutamate receptor 4 (Homo sapiens, UniProt Q14833); experiment: Agonistic activity at Metabotropic glutamate receptor 4 expressed in mammalian cells by GTPgammaS binding assay; type: cell-based
Summary of the method: (§1)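 [35S]-GTPγS binding to membranes prepared from CHO cells expressing human mGlu4a. Stimulation is normalised to that given by 1 mM L-Glu. Points are mean ± SEM of three determinations from one experiment.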

[2] = target: T2, Metabotropic glutamate receptor 2 (Homo sapiens, UniProt Q14416); experiment: Agonistic activity on Human Metabotropic glutamate receptor 2 expressed in recombinant mammalian cells by GTPgammaS binding assay; type: cell-based
Summary of the method: (§2)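 [35S]-GTPγS binding assay in a CHO cell line expressing human mGlu2.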

[3] = target: T2, Metabotropic glutamate receptor 2; experiment: Inhibitory concentration on Human Metabotropic glutamate receptor 2 expressed in recombinant mammalian cells by GTPgammaS binding assay; type: cell-based; summary of the method: as §2
[4] = target: T1, Metabotropic glutamate receptor 4; experiment: Inhibitory concentration on Human mGlu4 receptor expressed in recombinant mammalian cells by GTPgammaS binding assay; type: cell-based
[5] = target: T1, Metabotropic glutamate receptor 4; experiment: Inhibition of forskolin-stimulated cAMP accumulation in CHO cells expressing hmGlu4a; type: functional, cell-based
[6] = target: T1, Metabotropic glutamate receptor 4; experiment: Inhibition of forskolin-stimulated cAMP accumulation in CHO cells expressing hmGlu4a; No full inhibition; type: functional, cell-based
[7] = target: T1, Metabotropic glutamate receptor 4; experiment: Agonistic activity on Human mGlu4a receptor expressed in recombinant mammalian cells by GTPgammaS binding assay; type: cell-based; summary of the method: as §1
[8] = target: T2, Metabotropic glutamate receptor 2; experiment: Inhibitory concentration on Human mGlu2 receptor expressed in recombinant mammalian cells by GTPgammaS binding assay; type: cell-based; summary of the method: as §2
[9] = target: T2, Metabotropic glutamate receptor 2; experiment: Agonistic activity on Human mGlu2 receptor expressed in recombinant mammalian cells by GTPgammaS binding assay; type: cell-based; summary of the method: as §2
[10] = target: T1, Metabotropic glutamate receptor 4; experiment: Agonistic activity on Human mGlu4a receptor expressed in recombinant mammalian cells by GTPgammaS binding assay; Partial agonist; type: cell-based; summary of the method: as §1

T2 sequence (Q14416 whole entry): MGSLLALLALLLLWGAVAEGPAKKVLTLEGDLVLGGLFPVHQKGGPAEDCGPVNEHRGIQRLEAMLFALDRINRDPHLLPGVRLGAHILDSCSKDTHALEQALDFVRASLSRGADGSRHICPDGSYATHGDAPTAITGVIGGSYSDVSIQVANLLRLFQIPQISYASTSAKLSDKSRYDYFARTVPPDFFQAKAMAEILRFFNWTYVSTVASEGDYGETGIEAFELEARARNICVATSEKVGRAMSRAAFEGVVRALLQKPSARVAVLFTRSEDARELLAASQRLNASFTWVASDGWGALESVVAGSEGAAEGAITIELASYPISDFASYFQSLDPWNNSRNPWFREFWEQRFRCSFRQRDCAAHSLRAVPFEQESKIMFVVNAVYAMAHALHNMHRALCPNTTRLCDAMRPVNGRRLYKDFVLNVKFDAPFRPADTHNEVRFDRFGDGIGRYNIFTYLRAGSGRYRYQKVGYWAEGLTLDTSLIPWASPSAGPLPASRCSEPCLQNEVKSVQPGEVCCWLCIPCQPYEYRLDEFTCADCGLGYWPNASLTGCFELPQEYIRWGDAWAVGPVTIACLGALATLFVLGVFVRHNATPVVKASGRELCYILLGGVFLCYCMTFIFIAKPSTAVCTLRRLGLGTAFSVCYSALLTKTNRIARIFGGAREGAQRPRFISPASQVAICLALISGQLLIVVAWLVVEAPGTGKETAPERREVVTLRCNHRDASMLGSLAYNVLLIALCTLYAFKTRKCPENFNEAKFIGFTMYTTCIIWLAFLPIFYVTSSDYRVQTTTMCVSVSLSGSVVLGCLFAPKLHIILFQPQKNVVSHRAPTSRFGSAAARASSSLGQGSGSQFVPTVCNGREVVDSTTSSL
T1 sequence (Q14833 whole entry): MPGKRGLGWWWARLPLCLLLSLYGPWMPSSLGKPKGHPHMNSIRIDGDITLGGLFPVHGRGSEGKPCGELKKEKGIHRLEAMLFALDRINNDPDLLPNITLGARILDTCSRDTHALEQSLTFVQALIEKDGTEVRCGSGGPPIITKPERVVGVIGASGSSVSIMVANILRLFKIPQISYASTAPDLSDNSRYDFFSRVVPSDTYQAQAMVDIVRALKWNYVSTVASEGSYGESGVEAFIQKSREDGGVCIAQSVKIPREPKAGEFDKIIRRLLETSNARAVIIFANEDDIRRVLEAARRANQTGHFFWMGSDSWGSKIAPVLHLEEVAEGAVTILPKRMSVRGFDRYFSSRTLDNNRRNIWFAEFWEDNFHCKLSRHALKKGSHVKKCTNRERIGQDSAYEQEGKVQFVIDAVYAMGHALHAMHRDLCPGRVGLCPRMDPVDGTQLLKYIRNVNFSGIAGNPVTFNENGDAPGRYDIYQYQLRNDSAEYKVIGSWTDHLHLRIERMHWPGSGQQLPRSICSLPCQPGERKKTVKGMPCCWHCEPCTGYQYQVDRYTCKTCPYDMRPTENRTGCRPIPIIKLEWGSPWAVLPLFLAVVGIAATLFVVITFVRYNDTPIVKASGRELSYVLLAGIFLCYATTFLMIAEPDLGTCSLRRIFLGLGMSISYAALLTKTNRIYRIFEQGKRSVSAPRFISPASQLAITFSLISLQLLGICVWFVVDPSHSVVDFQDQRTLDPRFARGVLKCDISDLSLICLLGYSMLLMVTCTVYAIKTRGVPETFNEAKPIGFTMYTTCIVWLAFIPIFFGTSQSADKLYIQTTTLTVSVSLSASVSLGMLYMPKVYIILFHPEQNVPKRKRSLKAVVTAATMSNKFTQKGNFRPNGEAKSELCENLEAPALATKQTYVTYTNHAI

EC50 [1]: 7 µM
SMILES: N[C@@]1(C(=O)O)C[C@H](C(=O)O)[C@H](C(=O)O)C1

SMILES: N[C@@]1(C(=O)O)CC[C@H](P(=O)(O)O)C1
EC50 [1]: 86 µM

SMILES: N[C@@]1(C(=O)O)CCC(P(=O)(O)O)C1 (single isomer, unassigned)
EC50 [1]: 27 µM

SMILES: N[C@]1(C(=O)O)C[C@@H]1CP(=O)(O)O
EC50 [1]: 0.58 µM

SMILES: N[C@@H](CCP(=O)(O)O)C(=O)O
EC50 [1]: 0.5 µM

EC50 [1]: 1 µM
SMILES: N[C@@H](COP(=O)(O)O)C(=O)O [DEXFOSFOSERINE]

SMILES: NC1(C(=O)O)CC=C(P(=O)(O)O)C1 (stereo unspecified)
EC50 [2]: > 300 µM
IC50 [3]: > 300 µM
IC50 [4]: > 100 µM
IC50 [5]: > 100 µM
EC50 [6]: ~30 µM
EC50 [7]: 17 µM

EC50 [1]: 9 µM
SMILES: NC1(C(=O)O)C[C@@H](C(=O)O)[C@H](C(=O)O)C1

SMILES: NC1(C(=O)O)C=C(P(=O)(O)O)CC1 (stereo unspecified)
IC50 [8]: > 200 µM
IC50 [4]: > 100 µM
EC50 [9]: > 300 µM
EC50 [5]: > 30 µM
IC50 [5]: > 100 µM
EC50 [10]: > 30 µM

SMILES: N[C@]1(C(=O)O)C[C@H]1CP(=O)(O)O
EC50 [1]: 7.9 µM

EC50 [1]: 4.7 µM
SMILES: NC(C(=O)O)c1ccc(P(=O)(O)O)cc1 (stereo unspecified)
